Source: PMC5204042 (Journal of Breast Cancer, 2016)
Values after ≈ are worked out from the molar mass of the structure shown. “Also recorded” adds a separate entry of the source.

Columns and labels:
Format in all cases: cell-based
MDAMB-231 cells = test: DNA fragmentation
caspase-9 = test: Caspase-9 activity assay; conditions: MDAMB-231, compound at IC50, 24 hours, vs untreated
[1] = test system: MCF-7 breast cancer cells; test: MTT viability assay, MCF-7; conditions: Homo sapiens, MCF7, 48 h, read-out: Anticancer activity (IC50 ± SD) MCF-7
PKCα = PKCα (Homo sapiens, UniProt P17252); test: Immunoblotting to detect PKCα translocation from cytosol to plasma membrane; conditions: MDAMB-231, compound at IC50, 30 minutes, cytosolic PKCα normalized to 100%
caspase-3 = test: Caspase-3 activity assay; conditions: MDAMB-231, compound at IC50, 24 hours, vs untreated
cytochrome c = test: Mitochondrial cyt c release, immunofluorescence; conditions: MDAMB-231, compound at IC50, 24 hours
Outline: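 Mitochondria were labelled with MitoTracker Red (200 nM, 45 min), and cytochrome c was immunostained with an anti-cyt c antibody followed by FITC anti-mouse secondary (4 h, 37 °C). Coverslips were mounted and examined by fluorescence microscopy for cyt c relocation.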

COc1cc(/C=C/C(=O)CC(=O)/C=C/c2ccc(O)c(OC)c2)ccc1O [Curcumin]
genomic DNA fragmentation (MDAMB-231 cells; MDAMB-231, compound at IC50, 12 hours, agarose gel): produced distinct DNA fragments; also recorded: showed DNA fragments of different sizes | genomic DNA fragmentation in presence of NAC (MDAMB-231 cells; MDAMB-231 preincubated with NAC (5 mM)): intact gDNA with no visible appearance of DNA fragments | increase in caspase-9 activity (caspase-9): 35% | IC50 [1]: 5 ± 0.8 µg/mL (≈ 13.6 µM) | translocation of PKC from cytosol to the plasma membrane (PKCα): 17%±1.9% | increase in caspase-3 activity (caspase-3): 65% | release of cyt c from mitochondria to cytosol (cytochrome c): release of cyt c
